According to PMC5042352 (Analytical methods : advancing methods and applications, 2016):
Where two headings read alike, the source gives them in different places.

Legend:
[1] = Stability of the analytes in human plasma at QC levels; assay type: in vitro ADME; details: for Short-term Dev. (%) / Short-term MCM ± SD: 6 h, r.t.; for Short-term Dev. (%) / Short-term MCM ± SD / Long-term Dev. (%) / Long-term MCM ± SD / Freeze–thaw Dev. (%) / Freeze–thaw MCM ± SD: human plasma; for Short-term Dev. (%) / Short-term MCM ± SD / Long-term Dev. (%) / Long-term MCM ± SD / The autosampler Dev. (24h, %) / The autosampler MCM ± SD (24h) / The autosampler Dev. (48h, %) / The autosampler MCM ± SD (48h) / Freeze–thaw Dev. (%) / Freeze–thaw MCM ± SD: n = 5; for Long-term Dev. (%) / Long-term MCM ± SD: 40 days; for Long-term Dev. (%) / Long-term MCM ± SD / Freeze–thaw Dev. (%) / Freeze–thaw MCM ± SD: −40 °C; for The autosampler Dev. (24h, %) / The autosampler MCM ± SD (24h) / The autosampler Dev. (48h, %) / The autosampler MCM ± SD (48h): autosampler r.t.; for Freeze–thaw Dev. (%) / Freeze–thaw MCM ± SD: four cycles
Method in brief: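 QC plasma made by spiking working solution into drug-free human plasma (1:9); the phosphate ester is pre-stabilised with 2M sodium cacodylate and 50% KF. Freeze-thaw: frozen at −40 °C for 24 h, thawed at 25 °C. Short-term: 6 h at room temperature. Long-term: −40 °C for 40 days. Quantified by UPLC-MS/MS against 1/x-weighted analyte/IS peak-area-ratio calibration curves.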

[2] = assay type: in vivo, human (Chinese male healthy subjects)
[3] = reported; cited from earlier work

Row | Structure (SMILES) | Short-term Dev. (%) ([1]; high QC) | Short-term MCM ± SD ([1]; high QC) | Long-term Dev. (%) ([1]; high QC) | Long-term MCM ± SD ([1]; high QC) | The autosampler Dev. (24h, %) ([1]; high QC) | The autosampler MCM ± SD (24h) ([1]; high QC) | The autosampler Dev. (48h, %) ([1]; high QC) | The autosampler MCM ± SD (48h) ([1]; high QC) | Freeze–thaw Dev. (%) ([1]; high QC) | Freeze–thaw MCM ± SD ([1]; high QC) | Short-term Dev. (%) ([1]; low QC) | Short-term MCM ± SD ([1]; low QC) | Long-term Dev. (%) ([1]; low QC) | Long-term MCM ± SD ([1]; low QC) | The autosampler Dev. (24h, %) ([1]; low QC) | The autosampler MCM ± SD (24h) ([1]; low QC) | The autosampler Dev. (48h, %) ([1]; low QC) | The autosampler MCM ± SD (48h) ([1]; low QC) | Freeze–thaw Dev. (%) ([1]; low QC) | Freeze–thaw MCM ± SD ([1]; low QC) | other results
1 | CCC(=O)OCC(=O)[C@@]1(O)[C@@H](C)C[C@H]2[C@@H]3CCC4=CC(=O)C=C[C@]4(C)[C@@]3(F)[C@@H](O)C[C@@]21C [B21P, betamethasone 21-monopropionate] | −8.64% | 3.944 ± 0.303 × 10^−9 mol·dm^−3 | −9.13% | 3.924 ± 0.078 × 10^−9 mol·dm^−3 | −8.3% | 3.960 ± 0.160 × 10^−9 mol·dm^−3 | −9.13% | 3.924 ± 0.171 × 10^−9 mol·dm^−3 | −2.48% | 4.211 ± 0.301 × 10^−9 mol·dm^−3 | 2.97% | 0.463 ± 0.062 × 10^−9 mol·dm^−3 | 8.42% | 0.488 ± 0.067 × 10^−9 mol·dm^−3 | 7.92% | 0.486 ± 0.020 × 10^−9 mol·dm^−3 | −0.5% | 0.448 ± 0.038 × 10^−9 mol·dm^−3 | 2.97% | 0.463 ± 0.024 × 10^−9 mol·dm^−3 | Short-term Dev. (%) ([1]; middle QC): −2.87%; Short-term MCM ± SD ([1]; middle QC): 1.873 ± 0.094 × 10^−9 mol·dm^−3; Long-term Dev. (%) ([1]; middle QC): −1.98%; Long-term MCM ± SD ([1]; middle QC): 1.891 ± 0.143 × 10^−9 mol·dm^−3; The autosampler Dev. (24h, %) ([1]; middle QC): 2.05%; The autosampler MCM ± SD (24h) ([1]; middle QC): 1.993 ± 0.129 × 10^−9 mol·dm^−3; The autosampler MCM ± SD (48h) ([1]; middle QC): 2.007 ± 0.156 × 10^−9 mol·dm^−3; Freeze–thaw Dev. (%) ([1]; middle QC): 1.08%; Freeze–thaw MCM ± SD ([1]; middle QC): 1.949 ± 0.147 × 10^−9 mol·dm^−3; plasma concentration in healthy subjects' plasma samples (detectability) ([2]; after i.m. injection of the compound medicine BSP and BDP): slightly above the LLOQ
2 | CCC(=O)OCC(=O)[C@@]1(OC(=O)CC)[C@@H](C)C[C@H]2[C@@H]3CCC4=CC(=O)C=C[C@]4(C)[C@@]3(F)[C@@H](O)C[C@@]21C [BDP, betamethasone dipropionate] | −0.51% | 44.42 ± 0.893 × 10^−9 mol·dm^−3 | 4.01% | 46.43 ± 1.399 × 10^−9 mol·dm^−3 | −6.84% | 41.59 ± 1.016 × 10^−9 mol·dm^−3 | −2.95% | 43.33 ± 1.131 × 10^−9 mol·dm^−3 | 0.68% | 44.94 ± 1.177 × 10^−9 mol·dm^−3 | 4.0% | 0.258 ± 0.048 × 10^−9 mol·dm^−3 | −3.2% | 0.240 ± 0.012 × 10^−9 mol·dm^−3 | −11.2% | 0.220 ± 0.016 × 10^−9 mol·dm^−3 | −10.4% | 0.222 ± 0.020 × 10^−9 mol·dm^−3 | 11.2% | 0.276 ± 0.042 × 10^−9 mol·dm^−3 | Short-term Dev. (%) ([1]; middle QC): 2.04%; Short-term MCM ± SD ([1]; middle QC): 4.746 ± 0.155 × 10^−9 mol·dm^−3; Long-term Dev. (%) ([1]; middle QC): 1.80%; Long-term MCM ± SD ([1]; middle QC): 4.734 ± 0.141 × 10^−9 mol·dm^−3; The autosampler Dev. (24h, %) ([1]; middle QC): −7.45%; The autosampler MCM ± SD (24h) ([1]; middle QC): 4.304 ± 0.123 × 10^−9 mol·dm^−3; The autosampler Dev. (48h, %) ([1]; middle QC): −5.68%; The autosampler MCM ± SD (48h) ([1]; middle QC): 4.387 ± 0.103 × 10^−9 mol·dm^−3; Freeze–thaw Dev. (%) ([1]; middle QC): 3.45%; Freeze–thaw MCM ± SD ([1]; middle QC): 4.811 ± 0.135 × 10^−9 mol·dm^−3; elimination half-life time [3]: 25.8 min
3 | C[C@H]1C[C@H]2[C@@H]3CCC4=CC(=O)C=C[C@]4(C)[C@@]3(F)[C@@H](O)C[C@]2(C)[C@@]1(O)C(=O)CO [BOH, betamethasone] | 8.02% | 64.74 ± 5.074 × 10^−9 mol·dm^−3 | −12.3% | 52.55 ± 2.816 × 10^−9 mol·dm^−3 | −10.82% | 53.47 ± 2.906 × 10^−9 mol·dm^−3 | 6.68% | 63.95 ± 3.102 × 10^−9 mol·dm^−3 | 5.54% | 63.29 ± 2.673 × 10^−9 mol·dm^−3 | 9.63% | 0.610 ± 0.048 × 10^−9 mol·dm^−3 | 7.34% | 0.597 ± 0.064 × 10^−9 mol·dm^−3 | 5.04% | 0.584 ± 0.056 × 10^−9 mol·dm^−3 | 2.29% | 0.569 ± 0.087 × 10^−9 mol·dm^−3 | 3.67% | 0.577 ± 0.038 × 10^−9 mol·dm^−3 | Short-term Dev. (%) ([1]; middle QC): 8.82%; Short-term MCM ± SD ([1]; middle QC): 10.87 ± 0.633 × 10^−9 mol·dm^−3; Long-term Dev. (%) ([1]; middle QC): 5.78%; Long-term MCM ± SD ([1]; middle QC): 10.57 ± 0.577 × 10^−9 mol·dm^−3; The autosampler MCM ± SD (24h) ([1]; middle QC): 10.20 ± 0.505 × 10^−9 mol·dm^−3; The autosampler Dev. (48h, %) ([1]; middle QC): 3.89%; The autosampler MCM ± SD (48h) ([1]; middle QC): 10.38 ± 0.513 × 10^−9 mol·dm^−3; Freeze–thaw Dev. (%) ([1]; middle QC): 4.88%; Freeze–thaw MCM ± SD ([1]; middle QC): 10.48 ± 0.645 × 10^−9 mol·dm^−3; AUC0–∞ ([2]; Reference formulation, mean ± SD, n = 23): 915.3 ± 206.5 × 10^−9 mol·dm^−3·h^−1; AUC0–∞ ([2]; Test formulation, mean ± SD, n = 23): 856.6 ± 269.4 × 10^−9 mol·dm^−3·h^−1; AUC0–t ([2]; Test formulation, t = 4 h (BDP), 120 h (BOH), 360 h (B17P), mean ± SD, n = 23): 820.2 ± 249.4 × 10^−9 mol·dm^−3·h^−1
4 | C[C@H]1C[C@H]2[C@@H]3CCC4=CC(=O)C=C[C@]4(C)[C@@]3(F)[C@@H](O)C[C@]2(C)[C@@]1(O)C(=O)COP(=O)([O-])[O-].[Na+].[Na+] [BSP, betamethasone sodium phosphate] | −3.78% | 310.9 ± 14.43 × 10^−9 mol·dm^−3 | −1.02% | 320.0 ± 10.35 × 10^−9 mol·dm^−3 | −2.94% | 313.6 ± 35.39 × 10^−9 mol·dm^−3 | 11.19% | 359.2 ± 22.46 × 10^−9 mol·dm^−3 | −2.50% | 315.1 ± 4.665 × 10^−9 mol·dm^−3 | −1.19% | 4.988 ± 0.250 × 10^−9 mol·dm^−3 | −1.07% | 4.994 ± 0.560 × 10^−9 mol·dm^−3 | 4.03% | 5.252 ± 0.696 × 10^−9 mol·dm^−3 | 10.63% | 5.585 ± 0.616 × 10^−9 mol·dm^−3 | −2.84% | 4.905 ± 0.357 × 10^−9 mol·dm^−3 | Short-term Dev. (%) ([1]; middle QC): −2.55%; Short-term MCM ± SD ([1]; middle QC): 39.36 ± 5.767 × 10^−9 mol·dm^−3; Long-term Dev. (%) ([1]; middle QC): −1.06%; Long-term MCM ± SD ([1]; middle QC): 39.94 ± 5.576 × 10^−9 mol·dm^−3; The autosampler Dev. (24h, %) ([1]; middle QC): 1.08%; The autosampler MCM ± SD (24h) ([1]; middle QC): 40.83 ± 5.209 × 10^−9 mol·dm^−3; The autosampler Dev. (48h, %) ([1]; middle QC): 9.88%; The autosampler MCM ± SD (48h) ([1]; middle QC): 44.38 ± 5.581 × 10^−9 mol·dm^−3; Freeze–thaw Dev. (%) ([1]; middle QC): −2.67%; Freeze–thaw MCM ± SD ([1]; middle QC): 39.30 ± 5.785 × 10^−9 mol·dm^−3; stability in human blank plasma ([1]; without stabilizer (sodium cacodylate, potassium fluoride)): labile
